Reference: ChEMBL document CHEMBL3102842, “Direct synthesis of C3-mono-functionalized oxindoles from N-unprotected 2-oxindole and their antileishmanial activity” (Bioorg Med Chem, 2014)
Converted amounts (≈) assume the structure as drawn.

What was measured:
[1] = Therapeutic index, ratio of TC50 for mouse RAW264.7 cells to EC50 for Leishmania infantum zymodeme MON-1 axenic amastigotes; settings: read-out: TI
Procedure, shortened: (§1)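 Index calculated as TC50 on RAW 264.7 macrophages (MTT assay) divided by EC50 on L. infantum promastigotes or axenic amastigotes, using the same incubation time (24 or 48 h) for both.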

[2] = Therapeutic index, ratio of TC50 for mouse RAW264.7 cells to EC50 for Leishmania infantum zymodeme MON-1 promastigotes after 24 hrs; settings: read-out: TI; procedure, shortened: as §1
Leishmania infantum [3] = test: Antileishmanial activity against Leishmania infantum zymodeme MON-1 promastigotes assessed as parasite survival after 24 hrs; assay type: functional, organism-based; settings: zymodeme MON-1, 24 h
Procedure, shortened: (§2)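 Log-phase promastigotes from 26 °C Schneider's Drosophila medium with 10% heat-inactivated FCS, pH 7.2, adjusted to 5×10^6 parasites/mL. Compounds in DMSO (≤1% v/v) at 10–100 µg/mL, incubated at 26 °C. Surviving promastigotes counted in a Neubauer chamber and compared with drug-free controls.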

[4] = Therapeutic index, ratio of TC50 for mouse RAW264.7 cells to EC50 for Leishmania infantum zymodeme MON-1 axenic amastigotes after 48 hrs; settings: read-out: TI; procedure, shortened: as §1
Leishmania infantum [5] = test: Antileishmanial activity against Leishmania infantum zymodeme MON-1 promastigotes assessed as parasite survival after 48 hrs; assay type: functional, organism-based; settings: zymodeme MON-1, 48 h; procedure, shortened: as §2
[6] = Cytotoxicity against mouse RAW264.7 cells after 48 hrs by MTT assay; assay type: cell-based; settings: read-out: TC50
Procedure, shortened: (§3)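 RAW 264.7 cells in RPMI 1640 with L-glutamine, 10% FBS and penicillin/streptomycin, seeded at 1×10^5 cells/well and left to adhere overnight at 37 °C, 5% CO2. Compounds at 10, 50 and 100 µg/mL, 37 °C. MTT (5 mg/mL) added for 4 h, formazan dissolved in DMSO, A540 read. Survival expressed as percent of untreated control, in triplicate. TC50 taken as the 50% macrophage-death concentration.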

[7] = Cytotoxicity against mouse RAW264.7 cells after 24 hrs by MTT assay; assay type: cell-based; settings: read-out: TC50; procedure, shortened: as §3
Leishmania infantum [8] = test: Antileishmanial activity against Leishmania infantum zymodeme MON-1 axenic amastigotes assessed as parasite survival after 24 hrs; assay type: functional, organism-based; settings: zymodeme MON-1, 24 h
Procedure, shortened: (§4)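 Axenic amastigotes grown cell-free at 37 °C, 5% CO2 in MAA/20 (modified medium 199 with Hank's salts, tryptocasein, glucose, glutamine, NaHCO3, hemin, 25 mM HEPES, pH 6.5, 20% heat-inactivated FBS). Compounds in DMSO (≤1% v/v) at 10–100 µg/mL, 37 °C. Viability read after TO-PRO-3 staining (10 min, room temperature) by ImageStream imaging cytometry, ≥10,000 events per sample.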

[9] = Therapeutic index, ratio of TC50 for mouse RAW264.7 cells to EC50 for Leishmania infantum zymodeme MON-1 promastigotes after 48 hrs; settings: read-out: TI; procedure, shortened: as §1
Leishmania infantum [10] = test: Antileishmanial activity against Leishmania infantum zymodeme MON-1 axenic amastigotes assessed as parasite survival after 48 hrs; assay type: functional, organism-based; settings: zymodeme MON-1, 48 h; procedure, shortened: as §4

Structure (SMILES)	selectivity ratio [1]	selectivity ratio at 24 h [2]	EC50 (Leishmania infantum [3])	EC95 (Leishmania infantum [3])	selectivity ratio at 48 h [4]	EC50 (Leishmania infantum [5])	EC95 (Leishmania infantum [5])	CC50 at 48 h [6]	CC50 at 24 h [7]	EC50 (Leishmania infantum [8])	EC95 (Leishmania infantum [8])	selectivity ratio at 48 h [9]	EC50 (Leishmania infantum [10])	EC95 (Leishmania infantum [10])
O=C(C[C@@H](c1ccccc1)[C@H]1C(=O)Nc2ccccc21)c1ccccc1 (relative stereo)	4.7	4.4	16.2 mg/L (≈ 47.5 µM)	77.8 mg/L (≈ 228 µM)	11.2	6.3 mg/L (≈ 18.5 µM)	72.1 mg/L (≈ 211 µM)	66.6 mg/L (≈ 195 µM)	71.6 mg/L (≈ 210 µM)	15.3 mg/L (≈ 44.8 µM)	75.6 mg/L (≈ 221 µM)	10.6	5.9 mg/L (≈ 17.3 µM)	69.4 mg/L (≈ 203 µM)
Cc1ccc([C@H](CC(=O)c2ccccc2)[C@H]2C(=O)Nc3ccccc32)cc1 (relative stereo)	1.6	1.5	62 mg/L (≈ 174 µM)	111 mg/L (≈ 312 µM)	1.3	51.6 mg/L (≈ 145 µM)	96 mg/L (≈ 270 µM)	67.6 mg/L (≈ 190 µM)	93.3 mg/L (≈ 262 µM)	60.1 mg/L (≈ 169 µM)	99.5 mg/L (≈ 280 µM)	1.3	48.4 mg/L (≈ 136 µM)	94.3 mg/L (≈ 265 µM)
COc1ccc([C@H](CC(=O)c2ccccc2)[C@H]2C(=O)Nc3ccccc32)cc1 (relative stereo)	1.7	1.3	29.7 mg/L (≈ 80 µM)	78.5 mg/L (≈ 211 µM)	2.7	14.2 mg/L (≈ 38.2 µM)	74 mg/L (≈ 199 µM)	35.4 mg/L (≈ 95.3 µM)	41 mg/L (≈ 110 µM)	24.2 mg/L (≈ 65.2 µM)	75.4 mg/L (≈ 203 µM)	2.5	13.1 mg/L (≈ 35.3 µM)	71.2 mg/L (≈ 192 µM)
C[C@@H]1[C@H](O)[C@@H](C)/C=C/C=C/C=C/C=C/C=C/C=C/C=C/[C@H](O[C@@H]2O[C@H](C)[C@@H](O)[C@H](N)[C@@H]2O)C[C@@H]2O[C@](O)(C[C@@H](O)C[C@@H](O)[C@H](O)CC[C@@H](O)C[C@@H](O)CC(=O)O[C@H]1C)C[C@H](O)[C@H]2C(=O)O [AMPHOTERICIN B]	39.1	35.1	0.55 mg/L (≈ 0.595 µM)	3.9 mg/L (≈ 4.22 µM)	8.2	0.4 mg/L (≈ 0.433 µM)	3.9 mg/L (≈ 4.22 µM)	3.1 mg/L (≈ 3.35 µM)	19.6 mg/L (≈ 21.2 µM)	0.5 mg/L (≈ 0.541 µM)	3.9 mg/L (≈ 4.22 µM)	8.2	0.4 mg/L (≈ 0.433 µM)	3.4 mg/L (≈ 3.68 µM)
O=C(/C=C/c1ccccc1)c1ccccc1 [CHALCONE]	5.5	4.9	5.7 mg/L (≈ 27.4 µM)	83.5 mg/L (≈ 401 µM)	23.7	1.5 mg/L (≈ 7.2 µM)	71.1 mg/L (≈ 341 µM)	30.7 mg/L (≈ 147 µM)	28.1 mg/L (≈ 135 µM)	5.1 mg/L (≈ 24.5 µM)	79.5 mg/L (≈ 382 µM)	20.1	1.3 mg/L (≈ 6.24 µM)	69.9 mg/L (≈ 336 µM)
O=C1Cc2ccccc2N1 [OXINDOLE]	0.6	0.5	232 mg/L (≈ 1750 µM)	447 mg/L (≈ 3360 µM)	2.2	72.4 mg/L (≈ 544 µM)	146 mg/L (≈ 1100 µM)	154 mg/L (≈ 1160 µM)	126 mg/L (≈ 945 µM)	199 mg/L (≈ 1490 µM)	430 mg/L (≈ 3230 µM)	2.1	69.5 mg/L (≈ 522 µM)	136 mg/L (≈ 1020 µM)
